For one data set, the target named is Adenosine receptor A2a (Rattus norvegicus, UniProt P30543). Put plainly: Displacement of [3H]NECA from adenosine A2A receptor in Sprague-Dawley rat striatal membrane after 1 hr by scintillation counting. On the set-up: species or system Striatum.
The next data set concerns the target T1, Adenosine receptor A1 (Rattus norvegicus, UniProt P25099).
T1 sequence (P25099 whole entry): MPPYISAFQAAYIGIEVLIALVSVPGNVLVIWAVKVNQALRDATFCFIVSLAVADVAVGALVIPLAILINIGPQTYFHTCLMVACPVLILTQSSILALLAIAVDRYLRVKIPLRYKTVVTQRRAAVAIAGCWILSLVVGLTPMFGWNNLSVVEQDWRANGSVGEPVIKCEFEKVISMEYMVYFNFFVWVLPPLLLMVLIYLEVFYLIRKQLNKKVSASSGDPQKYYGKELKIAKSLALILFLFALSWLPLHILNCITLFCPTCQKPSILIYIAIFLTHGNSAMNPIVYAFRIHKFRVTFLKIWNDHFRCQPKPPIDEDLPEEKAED
Briefly: Displacement of [3H]DPCPX from adenosine A1 receptor in Sprague-Dawley rat whole brain after 1 hr by scintillation counting.

For data set [1], the species on record is Rattus norvegicus. Put plainly: Selectivity ratio of Ki for adenosine A2A receptor in Sprague-Dawley rat striatal membrane to Ki for adenosine A1 receptor in Sprague-Dawley rat whole brain. The essentials:
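Index calculated as A2A Ki divided by A1 Ki. Both Ki values come from radioligand binding assays and are given as the mean ± SEM of duplicate determinations.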

The nature of data set [2]: n-octanol-potassium phosphate buffer partition coefficient, log D of the compound at pH 7.4 by shake flask method. In kind it is physicochemical. An outline of the steps:
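Shake flask method; hydrophilic phase potassium phosphate buffer pH 7.4, hydrophobic phase n-octanol.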

The test system of data set [3] is Rattus norvegicus. Briefly: Reversal of haloperidol-induced catalepsy in Sprague-Dawley rat at 0.4 to 2 mg/kg, ip after 60 mins relative to control. It is filed as functional, organism-based. The essentials: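 Sprague–Dawley rats, drug naïve, three groups; all given haloperidol 5.0 mg/kg i.p. to induce catalepsy. Thirty minutes later: DMSO (control) or test compound at 0.4 or 2 mg/kg. Catalepsy scored by standard bar test 60 minutes after first injection; compared with haloperidol + vehicle group by one-way ANOVA and Dunnett's post test.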

The nature of data set [4]: Solubility of the compound at 4.5 mg after 24 hrs by HPLC analysis. It is filed as physicochemical. The essentials:
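Water solubility: excess compound shaken in water at 37 °C.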

Converted amounts (≈) assume the structure as drawn. The source made the active and inactive calls. The calls are words filed in the database; no cut-off is given here.

Chain of Adenosine receptor A2a (P30543 whole entry): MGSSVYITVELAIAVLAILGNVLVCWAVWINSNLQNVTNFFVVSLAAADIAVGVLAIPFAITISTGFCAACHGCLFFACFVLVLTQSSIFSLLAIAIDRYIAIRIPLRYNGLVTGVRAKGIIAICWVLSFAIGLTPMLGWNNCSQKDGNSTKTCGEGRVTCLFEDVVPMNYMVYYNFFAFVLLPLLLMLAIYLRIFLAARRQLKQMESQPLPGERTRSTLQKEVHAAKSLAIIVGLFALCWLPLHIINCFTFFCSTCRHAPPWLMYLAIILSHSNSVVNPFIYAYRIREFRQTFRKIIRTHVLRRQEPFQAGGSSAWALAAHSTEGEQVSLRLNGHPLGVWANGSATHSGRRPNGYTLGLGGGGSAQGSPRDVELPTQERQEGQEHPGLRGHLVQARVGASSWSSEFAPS

In the case of `Nc1nc(-c2ccccc2)cc(-c2cccc(OC(=O)N3CCCC3)c2)n1`, the values for the Ki on Adenosine receptor A2a and on Adenosine receptor A1 were 24.8 nM and 0.835 nM, respectively. For the same molecule, the Ratio Ki in the data set filed under Rattus norvegicus [1] turned out to be 30.
`CN1CCN(C(=O)Oc2cccc(-c3cc(-c4ccccc4)nc(N)n3)c2)CC1`: the pH-dependent lipophilicity (logD) in data set [2] was found to be 4.03. Also, the Ki at Adenosine receptor A2a was 1.58 nM; on Adenosine receptor A1, 2.04 nM. Also, the result in the data set on Rattus norvegicus [3] was inactive. The same molecule displayed a solubility at 24 h in data set [4] of 0.22 µM (≈ 0.0857 µg/mL). In addition, the Ratio Ki in the data set listed under Rattus norvegicus [1] is 0.8.
In the case of `CC(C)N(C(=O)Oc1cccc(-c2cc(-c3ccccc3)nc(N)n2)c1)C(C)C`, the Ki amounted to 12.1 nM at Adenosine receptor A2a and 0.175 nM at Adenosine receptor A1. The Ratio Ki in the data set listed under Rattus norvegicus [1] worked out at 69.
The matching figures for `CN(C)C(=O)Oc1cccc(-c2cc(-c3ccccc3)nc(N)n2)c1`: 51.9 nM, 2.06 nM and 25.
In the same order, the values of `Nc1nc(-c2ccccc2)cc(-c2cccc(OC(=O)N(c3ccccc3)c3ccccc3)c2)n1` are 451 nM, 10.7 nM and 42.
In the same order, the values of `CN(C(=O)Oc1cccc(-c2cc(-c3ccccc3)nc(N)n2)c1)c1ccccc1` are 39.9 nM, 1.07 nM and 37.
With `Nc1nc(-c2ccccc2)cc(-c2cccc(OC(=O)N3CCOCC3)c2)n1`, the Ki on Adenosine receptor A2a is 3.5 nM; on Adenosine receptor A1, 2.65 nM. Besides, the result with Rattus norvegicus [3] was Active. Also, the Ratio Ki in the data set listed under Rattus norvegicus [1] came to 1.3.
For the molecule `CCN(CC)C(=O)Oc1cccc(-c2cc(-c3ccccc3)nc(N)n2)c1`, the Ki at Adenosine receptor A2a was 22.8 nM; on Adenosine receptor A1 it was 0.468 nM. Further, in the data set listed under Rattus norvegicus [1], the Ratio Ki was found to be 49.
Turning to `Nc1nc(-c2ccccc2)cc(-c2cccc(OC(=O)N3CCCCC3)c2)n1`, the Ki is 8.94 nM at Adenosine receptor A2a and 1.95 nM at Adenosine receptor A1. Also, the Ratio Ki in the data set filed under Rattus norvegicus [1] came out at 4.6.
